Consider eight compounds from ChEMBL document CHEMBL1135746, “Structure-activity relationships of the antimalarial agent artemisinin. 7. Direct modification of (+)-artemisinin and in vivo antimalarial screening of new, potential preclinical antimalarial candidates” (J Med Chem, 2002).

Test [1] has as its system Plasmodium falciparum. The test is described as follows: Inhibitory activity against Plasmodium falciparum K1. The test is classed as functional, organism-based.
In test [2] the test system is Plasmodium yoelii. The test is described as follows: Effective dose ED90 against Plasmodium yoelii sspNS on subcutaneous dose. The test is classed as functional. Conditions: sc.
Test [3] relates to Plasmodium falciparum. In words: Inhibitory activity against Plasmodium falciparum NF54. It counts as functional, organism-based.
For test [4], the system named is Plasmodium berghei. In words: Effective dose ED50 against Plasmodium berghei N in mice (Mus musculus) malaria model after peroral administration. Conditions: Plasmodium berghei, po; read-out: ED50. The test is classed as functional.
Test [5] concerns Plasmodium berghei. In words: Effective dose ED90 against Plasmodium berghei N in mice (Mus musculus) malaria model after subcutaneous administration. The test is classed as functional.
Test [6] deals with Plasmodium yoelii. In words: Effective subcutaneous dose ED50 against Plasmodium yoelii sspNS. Conditions: sc. It counts as functional.
The test system of test [7] is Plasmodium falciparum. The test is described as follows: Inhibitory activity against Plasmodium falciparum W2. It counts as functional, organism-based. In outline: (§1)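 Parasitized human red blood cells were used in short-term microtitre cultures. Compounds were dissolved in DMSO and diluted 400-fold in culture medium with plasma, giving a starting concentration of at least 12 500 ng/mL. Activity was measured as inhibition of parasite uptake of a radiolabelled nucleic acid precursor.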

The test system of test [8] is Plasmodium berghei. In words: Effective dose ED50 against Plasmodium berghei N in mice (Mus musculus) malaria model after subcutaneous administration. It counts as functional. Conditions: Plasmodium berghei, sc; read-out: ED50.
Test [9] relates to Plasmodium falciparum. The test is described as follows: Inhibitory activity against Plasmodium falciparum D6. The test is classed as functional, organism-based. In outline: as §1
Test [10] relates to Plasmodium berghei. In words: Effective dose ED90 against Plasmodium berghei N in mice (Mus musculus) malaria model after peroral administration. The test is classed as functional. Conditions: po.
The subject of test [11] is Plasmodium berghei. The test is described as follows: Antimalarial activity in Plasmodium berghei infected mice (Mus musculus) at 32 mg/kg/day peroral dose. It counts as functional. Conditions: route oral. The gist of the method: (§2)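 CD-1 mice (16-18 g), quarantined 2 weeks, then infected with P. berghei (Thompson test). Treatment was given on days 3-5 postinfection. Subcutaneous dosing was a single injection; oral dosing was by gavage of a peanut-oil suspension. Groups of 5 mice were used. Survival was scored out of 5 and parasitemia was followed up to 60 days postinfection.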

Test [12] has as its system Plasmodium berghei. In words: Antimalarial activity in Plasmodium berghei infected mice (Mus musculus) at 32 mg/kg/day subcutaneous dose. It counts as functional. In outline: as §2
Test [13] relates to Plasmodium berghei. The test is described as follows: Antimalarial activity in Plasmodium berghei infected mice (Mus musculus) at 8 mg/kg/day subcutaneous dose. It counts as functional. The gist of the method: as §2
Test [14] relates to Plasmodium berghei. In words: Antimalarial activity in Plasmodium berghei infected mice (Mus musculus) after 128 mg/kg/day subcutaneous dose. The test is classed as functional. The gist of the method: as §2
The subject of test [15] is Plasmodium berghei. In words: Antimalarial activity in Plasmodium berghei infected mice (Mus musculus) at 8 mg/kg/day peroral dose. The test is classed as functional. Conditions: route oral. The gist of the method:
as §2

The subject of test [16] is Plasmodium yoelii. The test is described as follows: Effective oral dose ED90 in DMSO against Plasmodium yoelii sspNS. The test is classed as functional.
Test [17] deals with Plasmodium yoelii. The test is described as follows: Effective dose ED50 against Plasmodium yoelii sspNS in presence of SSV. It counts as functional.
Test [18] has as its system Plasmodium yoelii. In words: Effective oral dose ED90 in SSV against Plasmodium yoelii sspNS. The test is classed as functional.
The test system of test [19] is Plasmodium yoelii. In words: Effective oral dose ED50 in DMSO against Plasmodium yoelii sspNS. The test is classed as functional.
In test [20] the test system is Plasmodium berghei. In words: Antimalarial activity in Plasmodium berghei infected mice (Mus musculus) at 128 mg/kg/day peroral dose. The test is classed as functional. Conditions: route oral. In outline: as §2
The test system of test [21] is Plasmodium yoelii. The test is described as follows: Effective subcutaneous dose ED90 against Plasmodium yoelii sspNS. The test is classed as functional.
In test [22] the test system is Plasmodium berghei. In words: Antimalarial activity against Plasmodium berghei infected mice (Mus musculus) at 32 mg/kg/day subcutaneous dose. The test is classed as functional. In outline:
as §2

The mark [23] stands for this setting: Plasmodium berghei, sc, read-out: ED90.

The term IC50 denotes the midpoint of a concentration-inhibition curve. High values mean weaker potency, low ones greater potency. What is called ED50 is the dose at which the effect has come halfway, by size or by number of responders.

Values after ≈ are worked out from the molar mass of the structure shown. Values joined by “and” are separate entries in the source; they are usually repeats but may differ in a detail not shown here. Equal values may be shown once.

In the case of `C[C@@H]1CC[C@H]2[C@@H](CCCc3cccc(Cl)c3)CO[C@@H]3OC4(C)CC[C@@H]1[C@]32OO4` (single isomer, unassigned), the IC50 was 0.0101 µg/mL (≈ 0.0247 µM) in the test on Plasmodium falciparum [1], 0.0183 µg/mL (≈ 0.0449 µM) with Plasmodium falciparum [3], 0.0216 µg/mL (≈ 0.0531 µM) with Plasmodium falciparum [7] and 0.00755 µg/mL (≈ 0.0186 µM) with Plasmodium falciparum [9]. The ED90 with Plasmodium yoelii [2] is 1 mg/kg; with Plasmodium berghei [5] (setting [23]), 0.9 mg/kg; in the test on Plasmodium berghei [10], 8.3 mg/kg. Also, the ED50 in the test on Plasmodium berghei [4] amounted to 2 mg/kg; in the test with Plasmodium yoelii [6], 0.6 mg/kg; in the test on Plasmodium berghei [8], 0.5 mg/kg.
As to `C[C@@H]1CC[C@H]2[C@@H](CCCc3cccc(C(F)(F)F)c3)CO[C@@H]3OC4(C)CC[C@@H]1[C@]32OO4` (single isomer, unassigned), the IC50 with Plasmodium falciparum [1] is 0.012 µg/mL (≈ 0.0272 µM); in the test on Plasmodium falciparum [3], 0.0356 µg/mL (≈ 0.0808 µM); with Plasmodium falciparum [7], 0.0303 µg/mL (≈ 0.0688 µM); with Plasmodium falciparum [9] it was 0.00848 µg/mL (≈ 0.0193 µM). The ED90 stood at 1 mg/kg in the test with Plasmodium yoelii [2], 0.75 mg/kg in the test with Plasmodium berghei [5] (setting [23]) and 4.4 mg/kg in the test on Plasmodium berghei [10]. The ED50 stood at 1.25 mg/kg with Plasmodium berghei [4], 0.6 mg/kg with Plasmodium yoelii [6] and 0.4 mg/kg with Plasmodium berghei [8].
Take `CCCC[C@H]1CO[C@@H]2O[C@]3(C)CC[C@H]4[C@H](C)CC[C@@H]1[C@@]24OO3`: the Activity in the test with Plasmodium berghei [11] worked out at 2; in the test on Plasmodium berghei [12], 5; in the test with Plasmodium berghei [13] it was 5; with Plasmodium berghei [14] it was 5; in the test with Plasmodium berghei [15] it was 0.
Take `C[C@@H]1CC[C@H]2[C@@H](CCCc3cc(C(F)(F)F)cc(C(F)(F)F)c3)CO[C@@H]3OC4(C)CC[C@@H]1[C@]32OO4` (single isomer, unassigned): the IC50 with Plasmodium falciparum [1] is 0.00406 µg/mL (≈ 0.00798 µM); in the test with Plasmodium falciparum [7], 0.00711 µg/mL (≈ 0.014 µM); in the test on Plasmodium falciparum [9], 0.00078 µg/mL (≈ 0.00153 µM). Further, the ED90 in the test on Plasmodium yoelii [16] was determined as 3.6 mg/kg; with Plasmodium yoelii [18], 12 mg/kg; in the test with Plasmodium berghei [5] (setting [23]), 1.7 mg/kg; with Plasmodium berghei [10] it was 5 mg/kg. The ED50 came to 2.6 mg/kg in the test on Plasmodium berghei [4], 4.2 mg/kg with Plasmodium yoelii [17], 0.9 mg/kg with Plasmodium berghei [8] and 1.5 mg/kg in the test with Plasmodium yoelii [19].
For the compound `C[C@@H]1CC[C@H]2[C@@H](CCCc3ccc(Cl)c(Cl)c3)CO[C@@H]3OC4(C)CC[C@@H]1[C@]32OO4` (single isomer, unassigned), the Activity with Plasmodium berghei [11] is 5; with Plasmodium berghei [20], 5; with Plasmodium berghei [12], 5; in the test on Plasmodium berghei [13], 0; in the test on Plasmodium berghei [14], 5; in the test with Plasmodium berghei [15], 0.
In the case of `C[C@@H]1CC[C@H]2[C@@H](C)C(=O)O[C@@H]3O[C@@]4(C)CC[C@@H]1[C@]32OO4` [ARTEMISININ], the Activity in the test on Plasmodium berghei [11] worked out at 0; in the test with Plasmodium berghei [20], 0; with Plasmodium berghei [12], 3; with Plasmodium berghei [13], 0; in the test with Plasmodium berghei [14], 5; in the test with Plasmodium berghei [15], 0.
Regarding `C[C@@H]1CC[C@H]2[C@@H](CCCc3ccc(Cl)cc3)CO[C@@H]3OC4(C)CC[C@@H]1[C@]32OO4` (single isomer, unassigned), the Activity in the test with Plasmodium berghei [20], in the test on Plasmodium berghei [12] and with Plasmodium berghei [14] was 5 each time. Also, the IC50 in the test on Plasmodium falciparum [7] was found to be 0.0026 µg/mL (≈ 0.00639 µM); in the test on Plasmodium falciparum [9], 0.0019 µg/mL (≈ 0.00467 µM). In addition, the ED90 in the test on Plasmodium yoelii [21] is given as 1. In the test on Plasmodium berghei [22], this compound registered a Survival dose of 5.
For `C[C@@H]1CC[C@H]2[C@@H](CCCc3ccc(C(F)(F)F)cc3)CO[C@@H]3OC4(C)CC[C@@H]1[C@]32OO4` (single isomer, unassigned), the IC50 stood at 0.0395 µg/mL (≈ 0.0898 µM) in the test with Plasmodium falciparum [1], 0.102 µg/mL (≈ 0.23 µM) with Plasmodium falciparum [3], 0.058 µg/mL (≈ 0.132 µM) with Plasmodium falciparum [7] and 0.0281 µg/mL (≈ 0.0639 µM) in the test on Plasmodium falciparum [9]. Also, the ED90 with Plasmodium yoelii [2] is 1.25 mg/kg; in the test on Plasmodium berghei [5], 0.8 mg/kg and 2.1 mg/kg. The figures for the ED50 with Plasmodium yoelii [6] and in the test with Plasmodium berghei [8] were 0.67 mg/kg and 0.44 mg/kg, respectively.
